Data published in publication PMC8591627 (ACS infectious diseases, 2021).
Converted amounts (≈) assume the structure as drawn. “And” between values parts separate entries of the source, which are not always exact repeats. Equal values may be shown once.

How the values were obtained:
LAC = assay: MIC; assay type: cell-based, Staphylococcus aureus; conditions: genotype LAC
Method in brief: (§1)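 Overnight cultures were grown in 5 mL Mueller-Hinton at 37 °C with shaking at 200 rpm. They were diluted 1/1000 into 96-well plates holding serial dilutions of test compound in Mueller-Hinton broth. Plates were sealed against drying and incubated statically at 37 °C for 18 h before reading. All strains are isogenic and in the LAC background.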

[1] = test system: S. aureus LAC yceI::Tn pLL39; assay: MIC; assay type: cell-based, Staphylococcus aureus; conditions: genotype yceI::Tn pLL39, LAC background
LAC yceI::Tn = assay: MIC; assay type: cell-based, Staphylococcus aureus; conditions: genotype yceI::Tn, LAC background
Method in brief: as §1

MSSA ATCC 25923 = assay: MIC, drug susceptibility assay; assay type: cell-based, Staphylococcus aureus; conditions: 18 h, 37 °C, visual inspection
LAC yceI::Tn azoR1 pCM28 = assay: MIC; assay type: cell-based, Staphylococcus aureus
Method in brief: as §1

S. aureus (ATCC 43300) [2] = assay: Nitric oxide release assay, DAF-FM diacetate; assay type: cell-based, Staphylococcus aureus; conditions: 100 μM, over 2 h; positive control DEA-NONOate
Method in brief: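 ATCC 43300 in Mueller-Hinton medium at OD600 0.2 was loaded with 10 μM DAF-FM diacetate for 30 min in the dark. Cells were then exposed to 100 μM test compound or 100 μM DEA-NONOate for 120 min. Controls were medium alone, bacteria alone, and bacteria with dye. Fluorescence (ex 495/em 515 nm) was read in triplicate.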

[3] = test system: LAC yceI::Tn azoR3 pCM28_azoR; assay: MIC; assay type: cell-based, Staphylococcus aureus
Method in brief: as §1

LAC yceI::Tn azoR4 = assay: MIC; assay type: cell-based, Staphylococcus aureus; conditions: genotype yceI::Tn azoR4
LAC yceI::Tn azoR1 = assay: MIC; assay type: cell-based, Staphylococcus aureus
Method in brief: as §1

LAC azoR::Tn = assay: MIC; assay type: cell-based, Staphylococcus aureus; conditions: genotype azoR::Tn, LAC background
Method in brief: as §1

LAC yceI::Tn azoR2 pCM28 = assay: MIC; assay type: cell-based, Staphylococcus aureus
Method in brief: as §1

LAC yceI::Tn azoR3 pCM28 = assay: MIC; assay type: cell-based, Staphylococcus aureus
Method in brief: as §1

MRSA ATCC 43300 = assay: MIC, drug susceptibility assay; assay type: cell-based, Staphylococcus aureus; conditions: 18 h, 37 °C, visual inspection
VRSA strains = assay: MIC versus VRSA clinical isolates; assay type: cell-based, Staphylococcus aureus; conditions: five clinical isolates of VRSA
[4] = test system: S. aureus LAC pLL39_yceI2; assay: MIC; assay type: cell-based, Staphylococcus aureus; conditions: genotype pLL39_yceI2, LAC background
LAC pEPSA5 = assay: MIC; assay type: cell-based, Staphylococcus aureus
Method in brief: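 LAC strains carried empty pEPSA5 or pEPSA5_yceI (yceI under a xylose-inducible promoter). They were grown overnight with or without xylose induction; for the azoR overexpression set, pEPSA strains were cultured with 1% xylose. The 1/1000 inoculum went into Mueller-Hinton broth with serial compound dilutions, incubated statically at 37 °C for 18 h. Values represent three independent experiments.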

S. aureus (ATCC 43300) [5] = assay: Nitric oxide release assay, Griess reagent; assay type: cell-based, Staphylococcus aureus; conditions: 100 μM, over 48 h; positive control DEA-NONOate
Method in brief: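 ATCC 43300 was grown in Mueller-Hinton medium to OD600 0.4 and split three ways: untreated, 100 μM test compound, or 100 μM DEA-NONOate. At 24 and 48 h, samples were centrifuged and supernatants were mixed with fresh Griess reagent for 30 min at room temperature. Absorbance at 548 nm was converted to nitrite against sodium nitrite standards (50–0.78 μM, 2-fold) made in medium.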

VISA strains = assay: MIC versus VISA clinical isolates; assay type: cell-based, Staphylococcus aureus; conditions: six clinical isolates of VISA
LAC yceI::Tn azoR3 = assay: MIC; assay type: cell-based, Staphylococcus aureus
MRSA culture = assay: Time-kill curve; assay type: cell-based, Staphylococcus aureus
[6] = test system: LAC yceI::Tn azoR1 pCM28_azoR; assay: MIC; assay type: cell-based, Staphylococcus aureus
Method in brief: as §1

[7] = Mouse pharmacokinetic study; assay type: in vivo; conditions: CD-1 mice, oral 25 mg/kg, 0.5-5 h
Method in brief: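 Two female CD-1 mice received one oral 25 mg/kg dose in 20% DMA/80% PEG300. K2EDTA blood was taken pre-dose and at 0.5, 1, 3 and 5 h, and plasma was stored at −80 °C. Samples were precipitated with acetonitrile/methanol containing a verapamil internal standard and analysed by LC-MS/MS in MRM positive mode. Standard curves were made in CD-1 plasma, and QCs had to fall within 20% of nominal.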

[8] = test system: S. aureus LAC pLL39_yceI3; assay: MIC; assay type: cell-based, Staphylococcus aureus; conditions: genotype pLL39_yceI3, LAC background
[9] = test system: S. aureus LAC pLL39_yceI1; assay: MIC; assay type: cell-based, Staphylococcus aureus; conditions: genotype pLL39_yceI1, LAC background
[10] = test system: LAC yceI::Tn azoR2 pCM28_azoR; assay: MIC; assay type: cell-based, Staphylococcus aureus
Method in brief: as §1

LAC yceI::Tn pCM28_azoR = assay: MIC; assay type: cell-based, Staphylococcus aureus
Method in brief: as §1

LAC yceI::Tn strain = assay: Selection of spontaneous resistant mutants, frequency; assay type: cell-based, Staphylococcus aureus
[11] = test system: S. aureus LAC yceI::Tn pLL39_yceI1; assay: MIC; assay type: cell-based, Staphylococcus aureus; conditions: genotype yceI::Tn pLL39_yceI1, LAC background

SMILES: O=C(Nc1cc(Cl)cc2cccnc12)c1ccc([N+](=O)[O-])s1 [JSF-3151]
- MIC (LAC): 1.5 µg/mL (≈ 4.49 µM)
- MIC [1]: 0.78 µg/mL (≈ 2.34 µM)
- MIC (LAC yceI::Tn): 0.78 µg/mL (≈ 2.34 µM)
- MSSA ATCC 25923 MIC (MSSA ATCC 25923): 1.6 μg/mL and 4.8 μM
- MSSA ATCC 25923 MIC (MSSA ATCC 25923; listed as Z296972134 (3151)): 1.6 μg/mL and 4.8 μM
- half-life t1/2 in mouse liver microsomes: 1.46 min
- MIC (LAC yceI::Tn azoR1 pCM28): >50 µg/mL
- intrabacterial NO• release (DAF-FM) (S. aureus (ATCC 43300) [2]): neither DAF-FM (over 2 h) nor the Griess reagent (over 48 h) evidenced NO• production
- MIC [3]: 1.5 µg/mL (≈ 4.49 µM)
- MIC (LAC yceI::Tn azoR4): 25 µg/mL (≈ 74.9 µM)
- MIC shift versus yceI::Tn parental strain (LAC yceI::Tn azoR1; azoR1 (Trp100stop)): 15 fold
- MIC (LAC yceI::Tn azoR1; genotype yceI::Tn azoR1): 12 µg/mL (≈ 36 µM)
- MIC (LAC azoR::Tn): 50 µg/mL (≈ 150 µM)
- MIC (LAC yceI::Tn azoR2 pCM28): 25 µg/mL (≈ 74.9 µM)
- MIC (LAC yceI::Tn azoR3 pCM28): >50 µg/mL
- MRSA ATCC 43300 MIC (MRSA ATCC 43300): 4.0 μg/mL and 12 μM
- MRSA ATCC 43300 MIC (MRSA ATCC 43300; listed as Z296972134 (3151)): 4.0 μg/mL and 12 μM
- MIC versus VRSA compared to MRSA (VRSA strains): even greater potency
- MIC [4]: 50 µg/mL (≈ 150 µM)
- MIC (LAC pEPSA5; LAC pEPSA5, cultured with 1% xylose (Table 6)): 1.5 µg/mL (≈ 4.49 µM)
- MIC (LAC pEPSA5; LAC pEPSA5, growth with xylose +): 0.78 µg/mL
- MIC (LAC pEPSA5; LAC pEPSA5, growth with xylose −): 0.78 µg/mL (≈ 2.34 µM)
- NO• production as nitrite in supernatant (Griess reagent) (S. aureus (ATCC 43300) [5]): neither DAF-FM (over 2 h) nor the Griess reagent (over 48 h) evidenced NO• production
- MIC versus VISA compared to MRSA (VISA strains): even greater potency
- MIC shift versus yceI::Tn parental strain (LAC yceI::Tn azoR3; azoR3 (Thr121Ile)): 64 fold
- MIC (LAC yceI::Tn azoR3; genotype yceI::Tn azoR3): >50 µg/mL
- time to sterilize a MRSA culture (MRSA culture; 1x MIC): ≤ 4 h
- speed of sterilization relative to vancomycin (MRSA culture; both at 1x MIC): more than six times faster than vancomycin
- MIC [6]: 3.1 µg/mL (≈ 9.29 µM)
- mouse plasma level relative to MIC [7]: inability to reach the MIC over a 5 h time period
- MIC [8]: 50 µg/mL (≈ 150 µM)
- MIC [9]: 50 µg/mL (≈ 150 µM)
- MIC [10]: 1.5 µg/mL (≈ 4.49 µM)
- MIC (LAC yceI::Tn pCM28_azoR): 0.78 µg/mL (≈ 2.34 µM)
- frequency of heritable resistance (LAC yceI::Tn strain): approximately 3 x 10^−8
- MIC [11]: 50 µg/mL (≈ 150 µM)
